Laboratory results reported in ChEMBL document CHEMBL1132915.

How the values were obtained:
[1] = target: Xaa-Pro dipeptidase (Alteromonas sp.) (UniProt Q44238); experiment: Ratio of kinetic constant K1 to K2 from progress curves against OPAA from Alteromonas sp. JD6.5
Method in brief: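 Time-course assays at 25 °C in a cuvette spectrophotometer, started by adding enzyme to 3.0 mL of 50 mM bis-Tris propane pH 8.5, 100 mM NaCl, 0.1 mM MnCl2, without methanol. Complete hydrolysis was followed at 400 nm. Traces were fitted to single or double exponential equations to give rate constants for the two enantiomers, and their ratio was taken.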

[2] = target: Xaa-Pro dipeptidase (Alteromonas sp.) (UniProt Q44238); experiment: Ratio of kinetic constant Kcat to Km from initial velocity assay against OPAA from Alteromonas sp. JD6.5
Method in brief: (§1)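 Recombinant OPAA expressed in E. coli XL1 (plasmid pTCJS4), then ammonium sulfate and Q-Sepharose purification. Continuous plate assay at 25 °C with 1 μg enzyme in 50 mM bis-Tris propane pH 8.5, 100 mM NaCl, 0.1 mM MnCl2. Phenyl-containing and diisopropyl substrates had 5% methanol, diphenyl substrate 20%. p-Nitrophenol release was read at 400 nm (ε 17,000 M⁻¹ cm⁻¹). Rates were fitted to v = kcat·E·A/(Km + A).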

[3] = target: Xaa-Pro dipeptidase (Alteromonas sp.) (UniProt Q44238); experiment: Kinetic constant Kcat from initial velocity assay against Organophosphorus acid anhydrolase from Alteromonas sp. JD6.5; method in brief: as §1
[4] = target: Xaa-Pro dipeptidase (Alteromonas sp.) (UniProt Q44238); experiment: Ratio of kinetic constant Kcat to Km Sp and Kcat to Km Rp from initial velocity assay against OPAA from Alteromonas sp. JD6.5; method in brief: as §1
[5] = tested on: O=[N+]([O-])c1ccc(OP(=O)(Oc2ccccc2)Oc2ccccc2)cc1; experiment: (§2) Kinetic constant Km from initial velocity assay against Organophosphorus acid anhydrolase from Alteromonas sp. JD6.5; method in brief: as §1
[6] = tested on: CCO[P@](=O)(OC)Oc1ccc([N+](=O)[O-])cc1; experiment: as §2; method in brief: as §1
[7] = tested on: CCO[P@](=O)(Oc1ccccc1)Oc1ccc([N+](=O)[O-])cc1; experiment: as §2; method in brief: as §1
[8] = tested on: CC(C)O[P@@](=O)(Oc1ccccc1)Oc1ccc([N+](=O)[O-])cc1; experiment: as §2; method in brief: as §1
[9] = tested on: CO[P@](=O)(Oc1ccc([N+](=O)[O-])cc1)OC(C)C; experiment: as §2; method in brief: as §1
[10] = tested on: CCO[P@@](=O)(OC)Oc1ccc([N+](=O)[O-])cc1; experiment: as §2; method in brief: as §1
[11] = tested on: CO[P@](=O)(Oc1ccccc1)Oc1ccc([N+](=O)[O-])cc1; experiment: as §2; method in brief: as §1
[12] = tested on: CCO[P@@](=O)(Oc1ccccc1)Oc1ccc([N+](=O)[O-])cc1; experiment: as §2; method in brief: as §1
[13] = tested on: CO[P@@](=O)(Oc1ccccc1)Oc1ccc([N+](=O)[O-])cc1; experiment: as §2; method in brief: as §1
[14] = tested on: CO[P@@](=O)(Oc1ccc([N+](=O)[O-])cc1)OC(C)C; experiment: as §2; method in brief: as §1
[15] = tested on: COP(=O)(OC)Oc1ccc([N+](=O)[O-])cc1; experiment: as §2; method in brief: as §1
[16] = tested on: CC(C)O[P@](=O)(Oc1ccccc1)Oc1ccc([N+](=O)[O-])cc1; experiment: as §2; method in brief: as §1
[17] = tested on: CCOP(=O)(OCC)Oc1ccc([N+](=O)[O-])cc1; experiment: as §2; method in brief: as §1
[18] = target: Xaa-Pro dipeptidase (Alteromonas sp.) (UniProt Q44238); experiment: Ratio of kinetic constant Kcat to Km by linear fit to data against OPAA from Alteromonas sp. JD6.5
Method in brief: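 kcat/Km was taken from a linear fit to initial-rate data. Continuous 400 nm p-nitrophenol assay at 25 °C with 1 μg recombinant OPAA (E. coli XL1/pTCJS4). Buffer was 50 mM bis-Tris propane pH 8.5, 100 mM NaCl, 0.1 mM MnCl2, plus 5–20% methanol depending on substrate.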

[19] = target: Xaa-Pro dipeptidase (Alteromonas sp.) (UniProt Q44238); experiment: Kinetic constant Kcat from initial velocity assay (at 7.6 mM substrate) against Organophosphorus acid anhydrolase from Alteromonas sp. JD6.5
Method in brief: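 Initial-rate assay at a single substrate concentration of 7.6 mM. Used 1 μg purified recombinant OPAA (E. coli XL1/pTCJS4) at 25 °C in 50 mM bis-Tris propane pH 8.5, 100 mM NaCl, 0.1 mM MnCl2, with methanol cosolvent as needed. Hydrolysis was followed at 400 nm as p-nitrophenol (ε 17,000 M⁻¹ cm⁻¹).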

Chain of Xaa-Pro dipeptidase (Alteromonas sp.) (UniProt Q44238) (Q44238 whole entry, looked up): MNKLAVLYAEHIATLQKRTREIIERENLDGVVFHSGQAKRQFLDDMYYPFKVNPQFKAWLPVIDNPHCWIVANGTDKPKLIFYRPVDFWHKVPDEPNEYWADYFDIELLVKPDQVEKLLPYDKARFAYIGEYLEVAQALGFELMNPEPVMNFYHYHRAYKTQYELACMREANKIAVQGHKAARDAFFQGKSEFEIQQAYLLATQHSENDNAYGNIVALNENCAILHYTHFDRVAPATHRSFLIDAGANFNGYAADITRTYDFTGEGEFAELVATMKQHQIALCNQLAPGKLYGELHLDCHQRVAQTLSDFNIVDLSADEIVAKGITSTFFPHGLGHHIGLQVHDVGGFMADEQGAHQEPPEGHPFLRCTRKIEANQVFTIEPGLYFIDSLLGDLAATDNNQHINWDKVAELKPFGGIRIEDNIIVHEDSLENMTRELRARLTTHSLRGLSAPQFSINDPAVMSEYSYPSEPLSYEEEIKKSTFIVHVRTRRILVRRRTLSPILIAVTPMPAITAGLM

| Compound | Ratio [1] | k cat/Km [2] [M⁻¹ s⁻¹] | k cat [3] [s⁻¹] | Ratio [4] | further results |
| --- | --- | --- | --- | --- | --- |
| CO[P@@](=O)(Oc1ccc([N+](=O)[O-])cc1)OC(C)C | 100 | 190 | 3.6 | 23 | – |
| Xaa-Pro dipeptidase (Alteromonas sp.) (from UniProt Q44238) | – | – | – | – | Km [5]: 0.2 mM; Km [6]: 14 mM; Km [7]: 0.6 mM; Km [8]: 1.3 mM; Km [9]: 12 mM; Km [10]: 8.3 mM; Km [11]: 0.8 mM; Km [12]: 2 mM; Km [13]: 4 mM; Km [14]: 19 mM; Km [15]: 9.5 mM; Km [16]: 0.3 mM; Km [17]: > 7.6 mM |
| CCO[P@](=O)(OC)Oc1ccc([N+](=O)[O-])cc1 | – | 3250 | 47 | – | – |
| CCO[P@](=O)(Oc1ccccc1)Oc1ccc([N+](=O)[O-])cc1 | 2.8 | 300 | 0.2 | < 3 | – |
| CC(C)O[P@](=O)(Oc1ccccc1)Oc1ccc([N+](=O)[O-])cc1 | 3.5 | 240 | 0.1 | < 3 | – |
| CCO[P@@](=O)(OC)Oc1ccc([N+](=O)[O-])cc1 | 112 | 90 | 0.8 | 36 | – |
| CO[P@](=O)(Oc1ccc([N+](=O)[O-])cc1)OC(C)C | – | 4510 | 54 | – | – |
| COP(=O)(OC)Oc1ccc([N+](=O)[O-])cc1 | – | 140 | 1.4 | – | – |
| CC(C)O[P@@](=O)(Oc1ccccc1)Oc1ccc([N+](=O)[O-])cc1 | – | 150 | 0.2 | – | – |
| O=[N+]([O-])c1ccc(OP(=O)(Oc2ccccc2)Oc2ccccc2)cc1 | – | 530 | 0.1 | – | – |
| CO[P@@](=O)(Oc1ccccc1)Oc1ccc([N+](=O)[O-])cc1 | – | 9990 | 40 | – | – |
| CCOP(=O)(OCC)Oc1ccc([N+](=O)[O-])cc1 | – | – | – | – | k cat/Km [18]: 280 M⁻¹ s⁻¹; k cat [19]: 1.8 s⁻¹ |
| CO[P@](=O)(Oc1ccccc1)Oc1ccc([N+](=O)[O-])cc1 | 14.5 | 2340 | 1.8 | 4 | – |
| CCO[P@@](=O)(Oc1ccccc1)Oc1ccc([N+](=O)[O-])cc1 | – | 360 | 0.7 | – | – |
